Assay results taken from ChEMBL document CHEMBL4118152, “Discovery of Potent and Selective Periphery-Restricted Quinazoline Inhibitors of the Cyclic Nucleotide Phosphodiesterase PDE1” (J Med Chem, 2018).
Calls of active or inactive are those of the source. The rule behind the calls is not given here.

Key:
[1] = biological target: Dual specificity calcium/calmodulin-dependent 3',5'-cyclic nucleotide phosphodiesterase 1B (Homo sapiens, UniProt Q01064); assay: Inhibition of full length recombinant human PDE1B1 using 3',5'-[3H]cAMP as substrate after 30 mins by scintillation proximity assay
Chain of Dual specificity calcium/calmodulin-dependent 3',5'-cyclic nucleotide phosphodiesterase 1B (Q01064 whole entry): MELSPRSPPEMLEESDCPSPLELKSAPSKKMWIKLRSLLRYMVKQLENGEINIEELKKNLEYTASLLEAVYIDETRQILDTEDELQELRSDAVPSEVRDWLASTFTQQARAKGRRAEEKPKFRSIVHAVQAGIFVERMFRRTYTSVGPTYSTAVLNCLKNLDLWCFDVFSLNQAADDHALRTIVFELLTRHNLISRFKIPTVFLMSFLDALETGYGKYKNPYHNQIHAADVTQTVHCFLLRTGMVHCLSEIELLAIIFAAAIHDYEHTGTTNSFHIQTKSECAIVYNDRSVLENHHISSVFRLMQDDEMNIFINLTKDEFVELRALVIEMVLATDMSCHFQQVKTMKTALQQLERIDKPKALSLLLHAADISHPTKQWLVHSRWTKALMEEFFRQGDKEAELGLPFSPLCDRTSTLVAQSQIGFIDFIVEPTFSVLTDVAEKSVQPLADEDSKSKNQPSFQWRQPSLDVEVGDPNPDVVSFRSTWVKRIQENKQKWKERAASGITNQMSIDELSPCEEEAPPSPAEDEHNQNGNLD
In short: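 Enzymes were human except PDE6A, which was bovine. Each was assayed with cAMP or cGMP substrate, as appropriate to the enzyme, at concentrations below 1/3 of Km. IC50 values are mean ± SEM from n = 3 or more.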

[2] = biological target: Dual specificity calcium/calmodulin-dependent 3',5'-cyclic nucleotide phosphodiesterase 1A (Homo sapiens, UniProt P54750); assay: Inhibition of full length recombinant human PDE1A using 3',5'-[3H]cAMP as substrate after 30 mins by scintillation proximity assay
Chain of Dual specificity calcium/calmodulin-dependent 3',5'-cyclic nucleotide phosphodiesterase 1A (P54750 whole entry): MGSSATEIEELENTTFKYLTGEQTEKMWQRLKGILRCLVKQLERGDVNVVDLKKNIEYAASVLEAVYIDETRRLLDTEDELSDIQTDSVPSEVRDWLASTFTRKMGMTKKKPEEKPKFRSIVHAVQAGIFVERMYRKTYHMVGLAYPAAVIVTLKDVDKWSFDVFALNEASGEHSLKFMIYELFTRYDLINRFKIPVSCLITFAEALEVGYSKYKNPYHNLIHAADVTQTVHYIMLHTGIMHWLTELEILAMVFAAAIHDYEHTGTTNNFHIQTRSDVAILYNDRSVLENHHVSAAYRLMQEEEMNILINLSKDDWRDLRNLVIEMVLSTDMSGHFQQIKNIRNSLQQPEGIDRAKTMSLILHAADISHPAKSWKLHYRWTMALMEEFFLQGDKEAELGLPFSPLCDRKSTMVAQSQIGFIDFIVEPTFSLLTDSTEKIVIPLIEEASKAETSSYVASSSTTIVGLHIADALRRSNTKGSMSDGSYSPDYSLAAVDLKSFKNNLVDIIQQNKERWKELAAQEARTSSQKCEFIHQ
In short: (§1)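 Human recombinant enzymes; substrate held below 1/3 of Km. IC50 reported as mean ± SEM of at least 3 determinations.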

[3] = biological target: T1, Dual specificity calcium/calmodulin-dependent 3',5'-cyclic nucleotide phosphodiesterase 1C (Homo sapiens, UniProt Q14123); assay: Inhibition of full length recombinant human PDE1C using 3',5'-[3H]cAMP as substrate after 30 mins by scintillation proximity assay; in short: as §1
T1 sequence (Q14123 whole entry): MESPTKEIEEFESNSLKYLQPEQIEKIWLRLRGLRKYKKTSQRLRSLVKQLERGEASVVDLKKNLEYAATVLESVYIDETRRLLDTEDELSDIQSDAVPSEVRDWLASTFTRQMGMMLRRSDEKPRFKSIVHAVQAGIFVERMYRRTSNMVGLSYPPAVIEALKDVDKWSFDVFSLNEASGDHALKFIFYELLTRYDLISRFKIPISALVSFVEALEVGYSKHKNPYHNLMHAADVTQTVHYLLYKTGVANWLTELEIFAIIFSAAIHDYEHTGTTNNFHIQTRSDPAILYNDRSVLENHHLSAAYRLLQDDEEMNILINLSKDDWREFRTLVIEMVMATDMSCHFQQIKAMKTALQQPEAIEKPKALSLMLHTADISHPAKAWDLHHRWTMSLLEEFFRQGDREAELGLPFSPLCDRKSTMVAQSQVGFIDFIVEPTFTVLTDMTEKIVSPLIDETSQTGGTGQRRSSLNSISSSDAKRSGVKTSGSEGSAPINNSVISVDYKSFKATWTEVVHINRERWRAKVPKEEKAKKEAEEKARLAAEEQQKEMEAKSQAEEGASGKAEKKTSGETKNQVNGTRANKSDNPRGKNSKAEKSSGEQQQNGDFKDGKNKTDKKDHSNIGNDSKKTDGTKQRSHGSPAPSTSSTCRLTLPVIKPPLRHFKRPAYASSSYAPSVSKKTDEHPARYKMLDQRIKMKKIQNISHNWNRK

[4] = biological target: T2, cGMP-specific 3',5'-cyclic phosphodiesterase (Homo sapiens, UniProt O76074); assay: Inhibition of PDE5A in soluble protein extracts of human myocardium assessed as Ca2+/calmodulin stimulated substrate hydrolysis using 3',5'-[3H]cGMP as substrate relative to control; settings: concentration not given here
In short: (§2)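 Soluble protein extracts from human left ventricle, test agent 1.0 µM, [3H]cAMP or [3H]cGMP substrate at 0.1 µM. Total activity was measured with CaCl2 plus exogenous calmodulin, and a parallel reaction was run with the Ca2+ chelator EGTA. Ca2+/calmodulin-dependent activity is total minus the EGTA activity; inhibition is given relative to control.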

[5] = biological target: T2, cGMP-specific 3',5'-cyclic phosphodiesterase; assay: Inhibition of recombinant human PDE5 expressed in HEK293 cells using 3',5'-[3H]cGMP as substrate at 1 uM
In short: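 Recombinant enzymes were tested at 1.0 µM inhibitor with cAMP or cGMP substrate at 0.1 µM. Read-out is hydrolytic activity relative to control.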

HEK293 = assay: Inhibition of recombinant human PDE3 expressed in HEK293 cells using 3',5'-[3H]cAMP as substrate at 1 uM
In short: (§3)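 Recombinant enzymes were assayed for hydrolysis of cAMP or cGMP, with substrate at 0.1 µM. The inhibitor was tested at 1.0 µM.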

[6] = biological target: T3, cGMP-inhibited 3',5'-cyclic phosphodiesterase 3A (Homo sapiens, UniProt Q14432); assay: Inhibition of PDE3A in soluble protein extracts of human myocardium using 3',5'-[3H]cAMP as substrate at 1 uM relative to control
T3 sequence (Q14432 whole entry): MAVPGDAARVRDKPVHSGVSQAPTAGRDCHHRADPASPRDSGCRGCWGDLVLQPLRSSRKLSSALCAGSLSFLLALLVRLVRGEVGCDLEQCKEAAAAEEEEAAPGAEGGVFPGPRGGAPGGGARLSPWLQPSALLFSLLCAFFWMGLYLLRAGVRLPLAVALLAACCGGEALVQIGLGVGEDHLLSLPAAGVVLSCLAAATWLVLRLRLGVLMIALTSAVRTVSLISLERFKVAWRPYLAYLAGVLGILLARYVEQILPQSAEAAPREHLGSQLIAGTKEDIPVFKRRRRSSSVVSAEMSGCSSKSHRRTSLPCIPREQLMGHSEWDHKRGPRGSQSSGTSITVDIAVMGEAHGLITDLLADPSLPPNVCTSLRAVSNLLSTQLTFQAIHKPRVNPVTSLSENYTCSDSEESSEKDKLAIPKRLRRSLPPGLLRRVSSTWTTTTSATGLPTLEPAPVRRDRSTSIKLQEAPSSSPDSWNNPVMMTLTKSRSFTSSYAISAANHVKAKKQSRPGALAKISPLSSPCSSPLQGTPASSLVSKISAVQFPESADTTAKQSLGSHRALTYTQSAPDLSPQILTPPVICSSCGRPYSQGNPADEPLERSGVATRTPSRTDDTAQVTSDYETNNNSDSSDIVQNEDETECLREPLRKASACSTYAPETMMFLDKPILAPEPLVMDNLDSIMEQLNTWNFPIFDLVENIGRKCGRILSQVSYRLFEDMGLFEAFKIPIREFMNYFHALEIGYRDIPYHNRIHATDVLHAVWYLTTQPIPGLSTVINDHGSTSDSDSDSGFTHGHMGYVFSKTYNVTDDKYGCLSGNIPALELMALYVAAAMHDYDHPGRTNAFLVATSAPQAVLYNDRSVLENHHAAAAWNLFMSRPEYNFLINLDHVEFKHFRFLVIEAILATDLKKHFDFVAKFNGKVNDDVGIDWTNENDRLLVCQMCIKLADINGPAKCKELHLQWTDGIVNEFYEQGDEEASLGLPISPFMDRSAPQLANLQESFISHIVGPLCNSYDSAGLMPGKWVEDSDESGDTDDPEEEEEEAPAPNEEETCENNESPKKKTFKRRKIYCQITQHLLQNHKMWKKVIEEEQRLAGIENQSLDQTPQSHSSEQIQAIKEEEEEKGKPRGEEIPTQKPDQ

[7] = biological target: T3, cGMP-inhibited 3',5'-cyclic phosphodiesterase 3A; assay: Inhibition of recombinant human PDE3A expressed in HEK293 cells using 3',5'-[3H]cGMP as substrate; in short: as §3
[8] = biological target: T1, Dual specificity calcium/calmodulin-dependent 3',5'-cyclic nucleotide phosphodiesterase 1C; assay: Inhibition of recombinant C-terminal FLAG tagged human PDE1C expressed in HEK293 cells using 3',5'-[3H]cGMP as substrate
[9] = biological target: T2, cGMP-specific 3',5'-cyclic phosphodiesterase; assay: Inhibition of PDE5A in soluble protein extracts of human myocardium assessed as Ca2+/calmodulin stimulated substrate hydrolysis using 3',5'-[3H]cAMP as substrate relative to control; settings: concentration not given here; in short: as §2
[10] = biological target: T1, Dual specificity calcium/calmodulin-dependent 3',5'-cyclic nucleotide phosphodiesterase 1C; assay: Inhibition of recombinant C-terminal FLAG tagged human PDE1C expressed in HEK293 cells using 3',5'-[3H]cAMP as substrate
[11] = biological target: T3, cGMP-inhibited 3',5'-cyclic phosphodiesterase 3A; assay: Inhibition of recombinant human PDE3A expressed in HEK293 cells using 3',5'-[3H]cAMP as substrate; in short: as §3
[12] = biological target: T3, cGMP-inhibited 3',5'-cyclic phosphodiesterase 3A; assay: Inhibition of PDE3A in soluble protein extracts of human myocardium assessed as Ca2+/calmodulin stimulated substrate hydrolysis using 3',5'-[3H]cGMP as substrate relative to control; settings: concentration not given here; in short: as §2
[13] = biological target: T3, cGMP-inhibited 3',5'-cyclic phosphodiesterase 3A; assay: Inhibition of PDE3A in soluble protein extracts of human myocardium assessed as Ca2+/calmodulin stimulated substrate hydrolysis using 3',5'-[3H]cAMP as substrate relative to control; settings: concentration not given here; in short: as §2
[14] = biological target: T2, cGMP-specific 3',5'-cyclic phosphodiesterase; assay: Inhibition of PDE5A in soluble protein extracts of human myocardium using 3',5'-[3H]cGMP as substrate at 1 uM relative to control
[15] = biological target: T2, cGMP-specific 3',5'-cyclic phosphodiesterase; assay: Inhibition of PDE5A in soluble protein extracts of human myocardium using 3',5'-[3H]cAMP as substrate at 1 uM relative to control
[16] = biological target: T2, cGMP-specific 3',5'-cyclic phosphodiesterase; assay: Inhibition of recombinant human PDE5A expressed in HEK293 cells using 3',5'-[3H]cGMP as substrate; in short: as §3
[17] = biological target: T3, cGMP-inhibited 3',5'-cyclic phosphodiesterase 3A; assay: Inhibition of PDE3A in soluble protein extracts of human myocardium using 3',5'-[3H]cGMP as substrate at 1 uM relative to control

COc1cc2ncnc(NC(C)Cc3cc(C)n[nH]3)c2cc1OC (racemic)
IC50 [1]: 52 nM

COc1ccc2c(N[C@H](C)Cc3cc(C)[nH]n3)ncnc2c1OC
IC50 [2]: 777 nM
IC50 [1]: 596 nM
IC50 [3]: 579 nM

CCC(CC)Nc1ncnc2c(OC)c(OC)c(OC)cc12
IC50 [1]: 35 nM

COc1ccc2c(NC(C)Cc3cc(C)[nH]n3)ncnc2c1OC (racemic)
inhibition [4]: 90%
inhibition [5]: Active
inhibition (HEK293): Active
inhibition [6]: 76%
IC50 [7]: 369000 nM
IC50 [8]: 110 nM
IC50 [2]: 118 nM
inhibition [9]: 90%
IC50 [10]: 56 nM
IC50 [11]: 101000 nM
IC50 [1]: 21 nM
inhibition [12]: 90%
inhibition [13]: 90%
inhibition [14]: 80%
inhibition [15]: 76%
IC50 [3]: 83 nM
IC50 [16]: 30300 nM
inhibition [17]: 80%

COc1cc2c(NC(C)Cc3cc(C)n[nH]3)ncnc2c(OC)c1OC (racemic)
IC50 [1]: 27 nM

COc1ccc2c([C@H]3CCc4ccc(Cl)cc43)ncnc2c1OC
IC50 [1]: 4.5 nM
